# BAP1 inh: inhibitors of BAP1 deubiquitinase, primary screen, biochemical, Ub-AMC fluorescence, kinetic. calls only at 20 µM. Ubiquitin carboxyl-terminal hydrolase BAP1 (Homo sapiens), Q92560. recombinant BAP1, Ub-AMC hydrolysis fluorescence kinetic; hits give low values. actives 0.48% (n = 72,000);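 active = activity remaining at or below 50% of control, provided the compound also passes the data quality filters; inactive = the rest, including low values that fail the filters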
# M1 antag: antagonists of rat M1 muscarinic receptor; Muscarinic acetylcholine receptor M1 (Rattus norvegicus), P08482; CHO-M1 cells, Fluo-4 calcium, ACh EC80 antagonist mode; hits give low values; B-score at 10 µM; actives 3.4% (n = 64,000); AID 628, 2007;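 active = calcium fluorescence response, raw or row-and-column corrected B-score, differing from the plate sample mean either way at a set confidence level, mostly lower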
# Target sequence (P08482 whole entry, looked up): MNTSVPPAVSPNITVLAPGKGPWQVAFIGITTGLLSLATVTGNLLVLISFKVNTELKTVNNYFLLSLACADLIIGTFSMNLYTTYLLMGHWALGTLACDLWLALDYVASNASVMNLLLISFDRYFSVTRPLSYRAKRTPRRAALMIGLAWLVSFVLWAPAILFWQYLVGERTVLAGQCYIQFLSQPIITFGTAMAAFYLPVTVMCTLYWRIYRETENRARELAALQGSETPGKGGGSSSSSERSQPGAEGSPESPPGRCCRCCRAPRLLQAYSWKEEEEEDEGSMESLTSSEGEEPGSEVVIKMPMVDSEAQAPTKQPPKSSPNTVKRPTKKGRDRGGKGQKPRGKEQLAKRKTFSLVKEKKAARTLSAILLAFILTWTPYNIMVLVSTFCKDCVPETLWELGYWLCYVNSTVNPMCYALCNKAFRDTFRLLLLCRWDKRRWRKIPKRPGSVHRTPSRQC
# M1 ag: M1 muscarinic receptor agonists, primary screen, CHO-M1 cells, Fluo-4 calcium, agonist mode; Muscarinic acetylcholine receptor M1; Fluo-4 calcium fluorescence; hits give high values; B-score at 10 µM; actives 3% (n = 64,000); AID 626, 2007;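 active = fluorescence rise, raw or as B-score row- and column-corrected plate score, outside the 99.7% band of its plate's samples, either direction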
# Ecoli WT expand: growth inhibitors of wild-type E. coli, primary screen, strain BW25113, expanded library, OD600; AID 710, 2007; growth inhibition, % at 100 µM; OD600 absorbance; actives 0.15% (n = 98,000);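 active = growth inhibition above about 50% at one test dose, limit read from the data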;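 note: growth measured after 20 h incubation at 37 °C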
# Hsp90 block: tumor Hsp90 inhibitors, primary screen, cell lysate, fluorescence polarization, NCI-N417 lysate. Heat shock protein HSP 90-alpha (Homo sapiens), P07900. Cy3B-geldanamycin FP displacement. inhibition, % at 30 µM. actives 0.35% (n = 64,000). AID 429, 2006;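 active = inhibition above 50%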
# tolC growth inh: growth inhibitors of E. coli tolC mutant, primary screen, strain BW25113 ΔtolC::kan, 384-well. growth inhibition, % at 10 µM (by protocol). OD615. actives 2.2% (n = 65,000);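 active = growth inhibition at or above a cutoff equal to the mean over every tested compound plus 3 SD, cut at about 60% in these data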;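 note: growth measured after 20 h incubation at 37 °C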
#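 Test system: tolC-deleted E. coli BW25113 | Medium: LB with kanamycin 50 µg/mL | Compound dosing: Single concentration, 10 µM final per compound | Schedule: 37 °C, 20 h exposure | Measured by: OD at 615 nm | Evaluation: Percent growth inhibition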
# Numbers stand for hits; – = inactive; · = no result shown. This is a sample that favours compounds with a hit; in the whole collection about 5.1% have one here.
SMILES,BAP1 inh,M1 antag,M1 ag,Ecoli WT expand,Hsp90 block,tolC growth inh
CCCN(CCC)c1nc(NC2CCN(C(=O)OCC)CC2)nc(OC)n1,–,–,–,–,–,81
CCc1ccc(NC2=C(Cl)C(=O)N(c3cccc(C)c3C)C2=O)cc1,–,·,·,·,·,·
Cc1sc2nc(-c3cccs3)nc(N3CCCN(C)CC3)c2c1C,·,-2.2,–,·,–,–
CCC1CCCCN1C(=O)c1cc(-c2ccc(Cl)c(Cl)c2)on1 (stereo not given),–,–,–,–,–,100
Cc1ccc(C(=O)Cn2nnc3ccccc32)cc1,–,·,·,–,·,·
CC(=O)OCCOCn1cnn2c(=O)c([N+](=O)[O-])c(C)nc12,–,·,·,·,·,·
CCOC(=O)c1c(C)[nH]c(C)c1C(=O)Cn1nnc(-c2ccccc2C)n1,–,–,–,–,–,63
Cc1nn(-c2ccc(Cl)cc2)c2sc(C(=O)N3CCN(C(=O)c4ccco4)CC3)cc12,·,–,2.8,·,·,–
CC1=CC(C)(C)N(C(=O)c2ccc(F)cc2)c2cc3c(cc21)OCO3,–,–,–,–,–,87
O=C(NNC(=O)c1ccc([N+](=O)[O-])o1)c1ccccc1,·,·,·,100,·,·
CC(C)(C)N1C(=O)Cc2c1nc(N)c1c(N)nc(N3CCCCC3CO)c(C#N)c21 (stereo not given),–,–,–,–,–,80
CCSC1=C(C#N)C(c2ccc(Cl)cc2)C2=C(CCCC2=O)N1 (stereo not given),–,–,–,–,–,96
CC1CCCN(Cc2nc3c(c(=O)n(C)c(=O)n3C)n2CCCc2ccccc2)C1 (stereo not given),–,–,2.4,–,–,–
COc1cc(C)nc(N2CCCC(C(=O)Nc3cc(Cl)ccc3OC)C2)n1 (stereo not given),·,·,·,–,·,·
Oc1ccc(C2CNCCc3c2cc(O)c(O)c3Cl)cc1 (stereo not given),–,·,·,·,75,·
Cc1cc(NC(=O)C2CCCCC2)nc2c1c(=O)oc1ccccc12,–,–,–,–,–,76
COc1ccc(OC)c(CNc2nc3ccccc3n2CCN2CCCCC2)c1,–,·,·,–,–,–
NC(=O)CN1C(=O)c2ccccc2S1(=O)=O,–,·,·,·,·,·
O=c1c2cccc3c2c(nn1CN1CCOCC1)-c1ccccc1-3,–,–,–,–,–,80
COc1ccc(-c2csc(N(CC3CCCO3)C(=O)c3ccco3)n2)cc1 (stereo not given),–,–,–,–,–,61
CC(C)Oc1ccc(Cc2cnc(N)nc2N)cc1,·,·,·,71,·,·
CCOC(=O)c1c(C)c(C(=O)Nc2cc(OC)ccc2OC)c(C)n1CC,–,–,–,–,–,68.0
Cc1cccc(-c2c3c(=O)n(C)c(=O)n(C)c3c3nnc4ccccc4n23)c1,–,–,5.2,·,–,–
Brc1ccc(CSc2nnc(-c3ccccn3)n2Cc2ccco2)cc1,·,–,–,–,·,98
O=C(CSCc1ccccc1)N1CCN(Cc2ccc3c(c2)OCO3)CC1,–,–,–,·,–,–
SMILES,BAP1 inh,M1 antag,M1 ag,Ecoli WT expand,Hsp90 block,tolC growth inh
Clc1cccc(CSc2nnc(-c3ccccn3)n2Cc2ccco2)c1,·,–,–,–,·,100
Cc1ccc(Cn2ncn3c(cc4ccccc43)c2=O)cc1,–,–,–,–,–,65
Cc1nn(-c2ccc(F)cc2)c2sc(C(=O)N3CCCCCC3)cc12,–,–,–,–,–,97
COc1cc2c(C(=O)NCc3ccc(C)o3)cn(CC(C)C)c(=O)c2cc1OC,–,–,–,–,–,–
CN1CCCC(OC(=O)c2cc(Cl)ccc2Cl)C1 (stereo not given),–,–,–,–,–,–
CCOc1cc(C(=O)Nc2ccc(S(=O)(=O)Nc3cc(C)on3)cc2)cc(OCC)c1OCC,–,–,-3.5,–,–,–
CCn1c(SCC(=O)Nc2nc(-c3ccc(C)cc3)cs2)nnc1-c1ccccc1O,·,–,–,–,–,84
COc1ccc(-c2cc(C(=O)N3CC4(C)CC3CC(C)(C)C4)no2)cc1OC (stereo not given),–,–,–,–,–,71
O=C(Nc1ccc(N2CCCCC2)cc1)c1cccnc1Cl,·,·,·,–,·,·
CCSc1nc(N2CCOCC2)c2c(c1C#N)CCCC2,–,–,–,–,–,–
COC(=O)c1cc(-c2ccc([N+](=O)[O-])cc2)nc2ccccc12,–,·,·,·,·,·
Cc1cc(Cl)ccc1OC(C)C(=O)Nc1ccccc1C(F)(F)F (stereo not given),–,·,·,·,·,·
COc1ccc(S(=O)(=O)Nc2ccccc2C(=O)NCc2ccco2)cc1Br,–,–,–,–,–,83
Nc1nnc(N2CCCCC2)s1,–,–,–,–,–,–
O=C(Nc1nc(-c2cccs2)cs1)c1ccc(Cl)s1,–,–,–,–,–,96
CCOc1ccccc1N1CCN(Cc2ccc(Br)s2)CC1,–,–,–,–,–,96.9
CCN1CCCC1CNC(=O)CS(=O)(=O)Cc1nc(-c2ccccc2C)oc1C (stereo not given),–,–,–,–,–,–
O=C(CCN1CCCCC1)c1ccccc1,·,·,·,–,·,·
COc1ccccc1C(O)c1cnc(C(C)C)n1C (stereo not given),–,·,·,·,·,·
CC1(C)CC2CC(C)(CN2C(=O)c2cc(-c3ccccc3O)on2)C1 (stereo not given),–,–,–,–,–,95
O=C(Cn1c(C(=O)NCc2ccco2)cc2sccc21)c1ccccc1,–,–,–,–,–,65
COC(=O)c1ccccc1NC(=O)C1CC(=O)N(c2ccccc2)C1 (stereo not given),–,–,–,–,–,–
CCCCOc1ccc(NC(=O)c2ccc([N+](=O)[O-])cc2Cl)cc1,–,·,·,·,·,·
Nc1nncn1C(=O)CCCN1C(=O)c2ccccc2C1=O,–,–,–,–,–,96
CCC(=O)Nc1nc2ccccc2n1CCN1CCCCC1,–,·,·,·,·,·
SMILES,BAP1 inh,M1 antag,M1 ag,Ecoli WT expand,Hsp90 block,tolC growth inh
[O-][N+]1=c2ccc(Nc3ccccc3)cc2=NC12CCCCC2,–,–,–,–,–,90
CCCSc1oc(-c2ccco2)nc1S(=O)(=O)c1ccccc1,–,–,–,–,–,84
CCc1nnc(NC(=O)c2ccc(S(=O)(=O)N(CC(C)C)CC(C)C)cc2)o1,–,–,–,–,–,99
COC(=O)C(C)Nc1n[nH]c(=S)[nH]c1=O (stereo not given),–,·,·,·,·,·
CC=CCOC(=O)C1=C(C)NC(=O)NC1c1ccc(Cl)cc1 (stereo not given),–,·,·,·,·,·
Cc1ccc(C(=O)OC(=Cc2nccn2Cc2ccccc2)c2ccc(C)cc2)cc1,–,·,·,·,·,·
CC(C)Cn1c(=O)c(C(=O)Nc2ccccc2S(N)(=O)=O)c(O)c2ccccc21,–,–,–,–,–,100
OCCN1CCN(C(=S)NCCc2ccccc2)CC1,·,·,·,–,·,·
